From ChEMBL document CHEMBL1142116, “Mixed lignan-neolignans from Tarenna attenuata” (J Nat Prod, 2007)

Legend:
Type in all cases: functional
[1] = system: PC-12; test: Antioxidant effect against hydrogen peroxide-induced impairment in PC12 cells assessed as cell viability at 50 uM by MTT assay relative to control; conditions: Rattus norvegicus, read-out: Activity
How it was run: (§1)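 PC12 cells seeded in RPMI 1640 with 10% newborn bovine serum; after 24 h, compound (0.4–50 µM) added together with freshly prepared H2O2 (0.2 mM final) in PBS for 1 h. Then MTT (0.5 mg/mL in PBS) for 4 h, lysis with 5% i-BuOH/10% SDS/0.004% HCl overnight, OD 570 nm; viability as % of untreated control; n = 5, mean ± SD.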

[2] = system: Radical scavenging activity; test: Antioxidant effect assessed as DPPH radical scavenging activity
How it was run: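 Compound at five concentrations (0.16–100.0 µM) mixed 1:1 with 0.1 mM DPPH in EtOH, 30 min at 37 °C, absorbance at 517 nm. Scavenging % = (Acontrol − Asample)/Acontrol × 100; IC50 from concentration series.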

[3] = system: PC-12; test: Antioxidant effect against hydrogen peroxide-induced impairment in PC12 cells assessed as cell viability at 0.4 uM by MTT assay relative to control; conditions: Rattus norvegicus, read-out: Activity; how it was run: as §1
[4] = system: PC-12; test: Antioxidant effect against hydrogen peroxide-induced impairment in PC12 cells assessed as cell viability at 2 uM by MTT assay relative to control; conditions: Rattus norvegicus, read-out: Activity; how it was run: as §1
[5] = system: PC-12; test: Antioxidant effect against hydrogen peroxide-induced impairment in PC12 cells assessed as cell viability at 10 uM by MTT assay relative to control; conditions: Rattus norvegicus, read-out: Activity; how it was run: as §1

Row | Compound | IC50 [2] [µM] | viability at 50 µM [1] [%] | viability at 0.4 µM [3] [%] | viability at 2 µM [4] [%] | viability at 10 µM [5] [%]
1 | COc1cc2c(c(OC)c1O)[C@@H](CO)[C@@H](c1cc(OC)c(OC)c(OC)c1)O2 | 45 | 55 | 61.4 | 58 | 58.2
2 | COc1cc(C(O)C(CO)Oc2c(OC)cc(C(O)C(CO)Oc3c(OC)cc([C@@H]4Oc5c(OC)cc(/C=C/C=O)cc5[C@H]4CO)cc3OC)cc2OC)ccc1O (stereo not given in full) | 127 | 51 | 50.3 | 54.7 | 55.2
3 | COc1cc([C@H](O)[C@@H](CO)Oc2c(OC)cc([C@@H]3OC[C@@H]4[C@H]3CO[C@H]4c3cc(OC)c(O[C@H](CO)[C@@H](O)c4ccc(O)c(OC)c4)c(OC)c3)cc2OC)ccc1O | 55 | 55.3 | 52.2 | 53.2 | 54.3
4 | COc1cc(C(O)C(CO)Oc2ccc(C(O)C(CO)Oc3c(OC)cc([C@@H]4Oc5c(OC)cc(/C=C/C=O)cc5[C@H]4CO)cc3OC)cc2OC)ccc1O (stereo not given in full) | 201 | 55.9 | 52.8 | 47.9 | 64.4
5 | CC1=NN(c2ccccc2)C(=O)C1 [EDARAVONE] | 27 | 25.6 | 55.5 | 53.1 | 47.8
6 | CCOC(c1ccc(O)c(OC)c1)C(O)CO (stereo not given) | 132 | 57.3 | 54.1 | 54.9 | 56.8

Further compounds by falling IC50 [2], results first:

Row | IC50 [2] [µM] | Compound | viability at 50 µM [1] [%] | viability at 0.4 µM [3] [%] | viability at 2 µM [4] [%] | viability at 10 µM [5] [%]
7 | 147 | COc1cc(C(O)C(CO)Oc2c(OC)cc([C@@H]3Oc4c(OC)cc(/C=C/C=O)cc4[C@H]3CO)cc2OC)ccc1O (stereo not given in full) | 64.8 | 56.9 | 56.8 | 62.6
8 | 87 | COc1cc([C@H](O)[C@@H](CO)Oc2c(OC)cc([C@@H]3OC[C@@H]4[C@H]3CO[C@H]4c3cc(OC)c(O[C@H](CO)[C@@H](O)c4cc(OC)c(O)c(OC)c4)c(OC)c3)cc2OC)ccc1O | 54.1 | 51.9 | 54.3 | 54.7
9 | 72 | COc1cc(C(O)C(CO)Oc2c(OC)cc([C@@H]3OC[C@@H]4C(=O)OC[C@@H]43)cc2OC)ccc1O (stereo not given in full) | 45.7 | 59.3 | 61.8 | 59.4
